Published values from different studies.
Target: BMP-2-inducible protein kinase (BMP2K, Homo sapiens, UniProt Q9NSY1)

| SMILES | observed | mode | technique | concentration | measurement | result |
| --- | --- | --- | --- | --- | --- | --- |
| Cc1ccc(C(=O)NCc2ccsc2)cc1C#Cc1cn(C(C)C)c2ncnc(N)c12 | enzyme activity | inhibitor | – | 1 µM | activity vs control | 128% |
| Cn1c2c(Cl)c(Cl)ccc2c2cc[nH]c(=O)c21 | thermal stability | – | DSF | 10 µM | ΔTm | > 8 °C |
| N#CC1(c2ccccn2)CCN(Cc2cc(C(=O)N3CCCC3)c(=O)n3ccccc23)CC1 | cell-free assay | – | competition with immobilised ligand | 1 µM | remaining binding | 92% |
| Cc1nn(CC(F)(F)F)cc1Nc1ncc(C2CC2)c(NCc2ccc(S(N)(=O)=O)cc2)n1 | enzyme activity | inhibitor | radiometric | 1 µM | remaining activity | 94% |
| Cn1nc(C(=O)NCc2ccc(C(=O)O)cc2)cc1-c1ccc2[nH]ccc2c1 | cell-free assay | – | competition with immobilised ligand | 0.1 µM | remaining binding | 82% |
| CN(CCCC(F)(F)F)c1nccc(-c2cnn3ncccc23)n1 | binding | – | – | 1 µM | remaining binding | 100% |
| CN1CCc2cc(Nc3ncc(C4CC4)c(NCCCNC(=O)C4CCC4)n3)ccc2C1 | enzyme activity | inhibitor | radiometric | 1 µM | remaining activity | 3% |
| Cc1ccc(C(=O)Nc2ccc(CN3CCN(C)CC3)c(C(F)(F)F)c2)cc1C#Cc1cnc2cccnn12 | enzyme activity | inhibitor | – | 23.5 nM | remaining activity | 95% |
| NS(=O)(=O)c1ccc(CNc2ccnc(Nc3cccc(CN4CCOCC4)c3)n2)cc1 | enzyme activity | inhibitor | radiometric | 1 µM | remaining activity | 51% |
| Nc1ncnc2occ(-c3ccc(NC(=O)Nc4cc(C(F)(F)F)ccc4F)cc3)c12 | cell-free assay | inhibitor | – | 20 µM | remaining signal | 59% |
